Hck Nef HTS – inhibitors of Nef-activated human Hck kinase, primary screen, biochemical, Z-Lyte FRET, 384-well, Hck-YEEI | Tyrosine-protein kinase HCK (Homo sapiens), P08631 | Recombinant Hck-YEEI plus Nef, Z-Lyte FRET kinase assay | inhibition, % at 20 µM | actives 0.68% (n = 220,000);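 active means Hck-Nef kinase inhibition above about 50%, limit read from the data; inactive means inhibition below that limit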;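 further: 0% = DMSO with Hck plus Nef and 100% = Hck alone without Nef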
Runt-SMMHC FRET – inhibitors of RUNX1 Runt–CBFb-SMMHC binding, primary screen, biochemical, FRET, Cerulean-Runt, Venus-CBFb-SMMHC, uHTS | Runt-related transcription factor 1 (Homo sapiens) + Core-binding factor subunit beta … | Cerulean-Runt/Venus-CBFb-SMMHC FRET ratio 530/480, 1 h | inhibition, % at 20 µM | actives 0.74% (n = 220,000) | AID 1434, 2008;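 active means mean inhibition across duplicate retests at 20 µM reaching about 50%, limit read from the data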;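 further: 0% = DMSO wells and 100% = wells with excess untagged CBFb-SMMHC; inhibitors lower the FRET ratio by blocking Runt binding to CBFb-SMMHC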
Target sequence (Q01196 whole entry, looked up): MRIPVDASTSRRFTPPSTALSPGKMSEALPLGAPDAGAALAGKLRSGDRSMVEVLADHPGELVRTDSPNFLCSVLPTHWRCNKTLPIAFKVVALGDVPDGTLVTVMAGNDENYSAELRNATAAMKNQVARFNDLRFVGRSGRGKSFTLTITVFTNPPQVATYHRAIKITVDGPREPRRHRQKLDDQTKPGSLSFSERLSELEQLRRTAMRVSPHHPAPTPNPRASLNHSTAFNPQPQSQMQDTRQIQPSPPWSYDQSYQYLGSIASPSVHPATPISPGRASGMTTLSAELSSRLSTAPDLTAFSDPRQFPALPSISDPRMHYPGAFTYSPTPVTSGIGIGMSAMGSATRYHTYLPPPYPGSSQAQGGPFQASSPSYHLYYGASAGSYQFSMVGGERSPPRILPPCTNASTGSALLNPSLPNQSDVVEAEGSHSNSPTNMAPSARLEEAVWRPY
Target sequence (Q13951 whole entry, looked up): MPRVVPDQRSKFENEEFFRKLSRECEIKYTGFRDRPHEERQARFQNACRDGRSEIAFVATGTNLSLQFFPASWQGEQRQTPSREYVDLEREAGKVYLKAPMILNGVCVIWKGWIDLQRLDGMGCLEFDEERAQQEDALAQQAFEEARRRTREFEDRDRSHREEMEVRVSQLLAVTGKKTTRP
RanGTP-Imp inh – inhibitors of RanGTP-importin-beta interaction, primary screen, biochemical, FRET, CFP-Ran, YFP-importin-beta, homogeneous | inhibition, % (no concentration beside the values) | actives 1.1% (n = 300,000) | cell-free CFP-Ran/YFP-importin-beta FRET ratio;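 active means more than half of the replicate wells show a fall in the fluorescence ratio signal beyond about 16%, limit read from the data, passing the limit was not always enough; inconclusive means exactly half of the replicate wells pass the set limit; inactive means fewer than half of replicates pass the limit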;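 further: 0% = DMSO wells and 100% = Ran loaded with GDP instead of GTP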
Runt-CBFb FRET – inhibitors of RUNX1 Runt–CBFb binding, primary screen, biochemical, FRET, Cerulean-Runt, Venus-CBFb, uHTS; inhibition, % at 20 µM; Cerulean-Runt/Venus-CBFb FRET ratio 530/480, 1 h; AID 1496, 2009; actives 0.46% (n = 220,000);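 active means inhibition over about 50% at 20 µM in the single-dose screen, limit read from the data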;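 further: 0% = DMSO wells and 100% = excess unlabeled CBFb competitor control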
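Assay system: Cerulean-tagged RUNX1 Runt domain (FRET donor) fusion protein / Amount: 100 nM each of Venus-CBFb and Cerulean-Runt domain / Medium: Tris buffer pH 7.5 with salts and BSA / Also added: Venus-CBFb 100 nM / Schedule: 1 h complex formation plus 1 h compound treatment, room temperature / Signal: FRET fluorescence / Read-out: loss of energy transfer signal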
Numbers without * were called inactive; ? = inconclusive; . = no result shown. Shown are actives, neighbours in structure and some others; about 1.9% of the full set was active somewhere.

SMILES	Hck Nef HTS	Runt-SMMHC FRET	RanGTP-Imp inh	Runt-CBFb FRET
CCN(CC)c1ccc(/C=C(\C#N)C(N)=S)cc1	25	-28	3	-18
Cc1cc(C)c(S(=O)(=O)N/N=C/c2ccc3c(c2)OCO3)c(C)c1	.	.	0	.
COc1cc(/C=N/OCC(=O)Nc2cc(C)cc(C)c2)ccc1OCc1ccc(Cl)cc1	-2	18	26*	4
Cc1c2ccccc2nc2c(F)c(NCCO)c(F)c(F)c12	-2	3	-10	2
Cc1nc2ccccc2n1C1CCN(C(=O)Nc2ccccc2)CC1	22	2	0	0
CN(C)c1oc(/C=C/c2cccs2)nc1S(=O)(=O)c1ccccc1	.	.	-4	.
CCN(CC)S(=O)(=O)c1cccc(NC(=O)CSc2nnc(N)s2)c1	8	-2	30*	0
CC(C)(C)OC(=O)NCCC(=O)Oc1ccc2ccc(=O)oc2c1	73*	68*	5	43
CCN(CC)c1ccc(C(=O)O)cc1	1	3	6	-1
CCCCOc1ccc(C2OC34CCCCC3C(C#N)(C#N)C2(C#N)C(=N)O4)cc1 (stereo unspecified)	-1	13	-2	25
CCOC(=O)C1=C(C)N=C2SC=C(C)N2C1c1ccc(OC)cc1 (stereo unspecified)	17	60*	10	23
Cn1c2ccccc2c(=O)c2ccc(-c3ccc4c(c3)OCO4)cc21	.	.	49*	.
CCNc1cc2oc(=O)c(CN3CCOCC3)c(C)c2cc1C	82*	39	.	13
CCCN(CCC)CC(O)Cn1cc(/C=C/C(=O)c2ccccc2)c2ccccc21 (stereo unspecified)	-33	-90	29*	-23
CCc1cc(=O)oc2c(CN3CCN(C)CC3)c(O)ccc12	.	.	4	.
CCOC(=O)C(=O)Nc1cccc(C(=O)OCC)c1	1	1	-1	0
Cc1cc(/C=c2/sc3nc4ccccc4n3c2=O)c(C)n1-c1ccccn1	1	6	16*	8
COC(=O)Cc1[nH]nc2c1C(c1c[nH]c3ccccc13)C(C#N)=C(N)O2 (stereo unspecified)	6	2	45*	12
CCn1nc(NC(=O)c2ccncc2)c2cc3cccc(C)c3nc21	2	16	?	7
CC(=O)Nc1nc2n(n1)C(c1ccc(Cl)cc1)C=C(C)N2 (stereo unspecified)	16	83*	-1	31
COC(=O)C1=C(C)NC2=C(C(=O)C(C(=O)OC)C(c3ccc(OC)cc3)C2)C1c1ccccn1 (stereo unspecified)	23	70*	12	35
O=c1c(O)c(-c2cccs2)oc2ccccc12	-6	79*	93*	19
Cc1cccc(Cn2c(-c3ccc[nH]c3=O)nc3ccccc32)c1	.	.	1	.
Cn1cccc1C1NC(=O)c2c(sc3c2CCC(C(C)(C)C)C3)N1 (stereo unspecified)	1	1	-2	3
O=C(O)COc1ccccc1Cc1ccccc1	-2	143	0	88*
SMILES	Hck Nef HTS	Runt-SMMHC FRET	RanGTP-Imp inh	Runt-CBFb FRET
CCOC(=O)c1cc(C)[nH]c(=O)c1C#N	-3	56*	8	26
Cc1ccc(S(=O)(=O)c2cc(C#N)c(=O)[nH]c2N)cc1	2	107*	-2	19
CC(=O)c1ccc(N/N=C(/C(N)=O)C2=NC(C)(C)Cc3ccccc32)cc1	72*	2	9	-4
COC(=O)C1=C(C)OC(N)=C(C#N)C1c1ccsc1 (stereo unspecified)	-4	-6	3	-6
COc1ccc(NC(=O)NCCCCc2ccccc2)c(OC)c1	.	.	-5	.
C/C(=N/NC(=O)c1cccs1)c1c(C)[nH]n(-c2nc3ccccc3s2)c1=O	18	98*	-7	45
CN(C)c1ccc(C2C3C(=O)NC(=O)C3ON2c2ccc(Cl)cc2)cc1 (stereo unspecified)	-1	2	22*	6
O=c1oc2cc(O)ccc2cc1-c1ccccc1	.	.	140*	.
CCCN1CCC(Oc2cccc(C(=O)NCCc3ccccc3)c2)CC1	.	.	3	.
C=CCNC(=O)c1cccc(Br)c1	1	-2	24*	3
COC(=O)c1ccccc1NC(=O)NC1CCN(Cc2ccccc2)CC1	0	-3	-1	91*
O=c1[nH]c2c(=O)[nH]cnc2nc1-c1ccccc1	.	.	47*	.
CC(=O)c1ccc(-c2ccc(C(=O)NCC3CCCO3)o2)cc1 (stereo unspecified)	.	.	2	.
COCCn1c(=N)c(S(=O)(=O)c2ccc(F)cc2)cc2c(=O)n3ccccc3nc21	.	.	160*	.
CC(=O)C1=C(O)C(=O)N(c2ccccn2)C1c1ccccc1[N+](=O)[O-] (stereo unspecified)	.	.	-3	.
COc1ccc(CNC(=O)c2ccc(=O)oc2)cc1OC	57*	2	4	-1
COc1cccc(/C=C/C(=O)OCC(=O)NC(=O)NC2CCCCC2)c1	.	.	5	.
CC(Oc1ccc(Cl)cc1Cl)C(=O)Nc1ncccn1 (stereo unspecified)	4	-5	-1	-2
Cc1cc(/C=C2\SC(=S)NC2=O)c(C)n1-c1cccc(O)c1	65*	-25	20*	-6
CCc1cc2c(CN3CCN(C)CC3)cc(=O)oc2cc1O	29	57*	114*	18
COc1ccc(NC(=O)CN(C)C(=O)c2ccc(NS(=O)(=O)c3cccc([N+](=O)[O-])c3)cc2)cc1	.	.	2	.
Cc1cccc(NC(=O)COc2ccc(/C=C\c3[nH]c(=O)[nH]c(=O)c3[N+](=O)[O-])cc2)c1	62*	-24	-1	-4
COc1cc(C2CC(=O)N3CN(Cc4ccco4)CSC3=C2C#N)ccc1OCc1ccccc1 (stereo unspecified)	4	28	0	-1
CC(C)[C@H](NC(=O)N1c2ccccc2NC(=O)[C@@H]1C(C)C)C(=O)N[C@H](Cc1ccccc1)C(=O)O	.	.	2	.
COc1ccc(OC)c(N2C(=O)CC(Cc3ccc(Cl)cc3)C2=O)c1 (stereo unspecified)	7	0	-3	-2
COC(=O)C1=C(N)Oc2cc(N(C)C)ccc2C1c1ccccc1OC (stereo unspecified)	1	-39	24*	-14
CCC(C)NC(=S)N(CCc1ccccc1)Cc1cc2cc(OC)c(OC)cc2[nH]c1=O (stereo unspecified)	4	-7	1	-77
Cc1c(F)cccc1NS(=O)(=O)c1ccc2c(c1)c(C)cc(=O)n2C	.	.	-2	.

Screening data (PubChem BioAssay)
